The full list was thinned out, with hits kept by preference.
Bfl-1 A1 inh: inhibitors of the anti-apoptotic protein A1, read as caspase activation | AID 2462 | actives 0.066% (n = 330,000) | caspase activation, % (no concentration beside the values) | MEF A1-2A-BIM cells, Caspase-Glo 3/7 luminescence, 3 h; percent of clofoctol response, vehicle zero;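 active means over half of replicate activation scores above 10%, or exactly half above 10 with the replicate mean above 10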
CHOP inh: CHOP inhibition in unfolded protein response. actives 3.8% (n = 220,000). inhibition, % at 10 µM. CHO-K1 CHOP-promoter luciferase, tunicamycin-induced, 15-18 h;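 active means compounds that reduced the stress-induced luciferase reporter signal by more than about 70% of percent inhibition, limit read from the data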;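 further: 0% = tunicamycin plus vehicle and 100% = wells without tunicamycin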
UPR CHOP act: apoptotic UPR (CHOP) activation; AID 449763; activation, % at 10 µM; actives 0.34% (n = 330,000); CHO-CHOP luciferase reporter, luminescence; percent of tunicamycin response over DMSO baseline;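 active means at 10 µM dose, activation of 40% or more, normalized to positive control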;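 further: 100% = tunicamycin at 10 µg/mL and 0% = DMSO alone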
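Test system: CHO-CHOP cells, stable luciferase reporter of PERK-eIF2a-CHOP signalling | Quantity: 500 CHO-CHOP cells per well | Buffer or medium: F12 plus 10% serum | Compound dosing: 10 µM single point, 0.5% DMSO | Schedule: 6 h compound treatment, 37 °C | Signal: Luciferase luminescence | Control set: Tunicamycin high control, DMSO low control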
XBP1 UPR activ: activators of adaptive arm of unfolded protein response (XBP1); CHO-XBP1 luciferase reporter, IRE1-XBP1 UPR activation, luminescence; percent of tunicamycin response, DMSO as zero; activation, % at 20 µM; actives 0.33% (n = 330,000);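 active means versus positive control, 20 µM dose yields 30% or more activation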;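 further: 100% = tunicamycin at 10 µg/mL and 0% = DMSO only wells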
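incubation = overnight seeding at 37 °C, 6 h compound treatment at 37 °C | assay system = CHO-XBP1 cells stably carrying IRE1-XBP1-driven luciferase reporter | input = 1000 cells per well | detection = luciferase luminescence | dosing = single point, 20 µM final compound, 1% DMSO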
Numbers without * were called inactive; x = no result shown.

SMILES	Bfl-1 A1 inh	CHOP inh	UPR CHOP act	XBP1 UPR activ
CN(C)S(=O)(=O)c1cccc(NC(=S)N/N=C/c2cccc(O)c2)c1	0	10	1	1
O=C(NCc1cc(C(F)(F)F)ccc1Cl)c1cccc2c1C(=O)c1ccc(Cl)cc1S2(=O)=O	0	x	3	-1
CCOC(=O)C(=O)N1CCN(c2nc(-c3ccc(Cl)cc3)cs2)CC1	0	x	-1	-5
CCN1C(=O)[C@@H]2[C@@H](c3ccc(-c4ccc(F)cc4)cc3)N3CCCC[C@@]3(C(=O)OC)[C@@H]2C1=O	2	x	2	0
COc1cccc(NC(=O)/C=C/c2ccc(S(=O)(=O)N3CCOCC3)cc2)c1	0	x	2	-1
Cn1c(SCc2cccc(Cl)c2)nc(C(F)(F)F)cc1=O	0	84*	-2	1
CN(C)S(=O)(=O)c1cccc(C(=O)Nc2cc(Cl)cc(Cl)c2)c1	-1	71*	5	-1
CC(C)c1nc(Cl)c(C#N)c2c1CCC2	1	31	1	1
Cc1ccc[n+](CC(=O)Nc2ccc([N+](=O)[O-])cc2)c1	1	x	3	1
CCOc1cc(-c2c(C#N)c(N)nc3c2CCc2ccccc2-3)ccc1O	0	78*	3	2
COC(=O)c1ccc2nc(NC(=O)CSCC(=O)OCC(=O)c3ccccc3)sc2c1	-1	10	0	0
N#C/C(=C\c1ccccc1[N+](=O)[O-])C(=O)NCc1ccccc1	1	-17	-1	5
Cc1cccc(NC(=O)CSc2nnc(C)c(C)n2)c1	0	x	1	-1
CC(C)(Oc1ccc(Cl)cc1)C(=O)OCn1nnc2ccccc2c1=O	0	78*	0	-1
COc1ccc(/C=N/NC(=O)c2csc(-n3nc(C)cc3C(F)(F)F)n2)cc1	0	79*	-3	1
COc1cc([C@@H]2C[C@H]3CN(c4ccccc4)C(=O)[C@]34CCCN24)cc(OC)c1OC	1	78*	1	-3
COc1ccc(N2C(=O)CC(Sc3ncn[nH]3)C2=O)c(OC)c1 (stereo not drawn)	0	91*	11	-1
Cc1ccc(NC(=O)C(=O)NNC(=O)c2ccccc2C)cc1Cl	0	71*	-2	0
Cc1ccc(S(=O)(=O)NCC(=O)OCC(=O)Nc2cccc(S(=O)(=O)N3CCOCC3)c2)cc1	0	x	-1	1
COc1cc2c(cc1OC)C1Cc3ccc(OC)c(OC)c3CN1CC2 (stereo not drawn)	0	12	0	2
NC(=O)CC(NC(=O)Cc1ccc(Br)cc1)c1ccc(NC2CCCC2)c([N+](=O)[O-])c1 (stereo not drawn)	1	84*	-3	1
COc1cccc(NC(=O)CN(C2=NC3CS(=O)(=O)CC3S2)c2cccc(C)c2)c1 (stereo not drawn)	0	x	0	-2
CCOC(=O)c1c(NC(=O)CN2C(=O)NC3(CCC(C)CC3)C2=O)sc(C)c1-c1ccc(C)cc1 (stereo not drawn)	-2	82*	3	8
CCOc1ccccc1CNC(=O)Cn1ccc2cc(S(=O)(=O)N3CCC(C)CC3)ccc21	0	x	-1	-3
CC(C)c1ccc(/C=N/NC(=O)CN(c2cccc(Cl)c2Cl)S(C)(=O)=O)cc1	0	86*	1	5
SMILES	Bfl-1 A1 inh	CHOP inh	UPR CHOP act	XBP1 UPR activ
COc1cccc(CN(C)C(=O)c2cc(S(=O)(=O)N3CCCC3)ccc2C)c1OC	-1	x	-1	0
COc1ccc(CCNS(=O)(=O)c2ccc(Br)cc2)cc1OC	0	x	2	-5
O=C(CN(c1cccc(Br)c1)S(=O)(=O)c1ccccc1)N/N=C/c1cc([N+](=O)[O-])ccc1O	0	x	-2	-4
Cc1cc(CC(C)C)n(-c2nc3ccccc3c(=O)n2OCc2ccccc2)n1	x	74*	1	0
CCOC(=O)C1=C(CN2CCC(C)CC2)NC(=O)NC1c1ccc(Cl)cc1 (stereo not drawn)	1	87*	-3	-3
CCC(C)n1cnc2c(c1=O)c1nc3ccccc3nc1n2-c1ccc2c(c1)OCCO2 (stereo not drawn)	1	83*	-1	-2
COc1cccc(OC)c1OCCCCCCN1CCN(C)CC1	1	x	3	0
CCOc1ccc2nc(SCC(=O)NC(=O)NCc3ccco3)sc2c1	0	75*	-1	-2
Cc1nc(SCC(C)C)[nH]c(=O)c1Cc1ccccc1	0	83*	-2	-4
CC(Oc1ccccc1)C(=O)N1CCC2(CC1)CC(=O)c1ccccc1O2 (stereo not drawn)	0	x	0	-5
CCC(=O)NC(=S)Nc1c(C)cc(Br)cc1C	-1	13	1	-2
CN(C)c1nc(-c2ccc([N+](=O)[O-])cc2)cs1	-4	72*	3	-2
CCS(=O)(=O)Nc1cc2c3c(c1)CCC(=O)N3CCC2	2	x	-2	-1
O=C(Nc1nc(-c2ccccc2)cs1)Nc1ccc(F)cc1F	-2	89*	5	5
CCN(Cc1cnn(C)c1)C(=O)c1ccc2nc(Cc3cccc(Cl)c3)oc2c1	1	x	2	-6
COc1cccc(C(CC(=O)Nc2cccc3ccccc23)NC(=O)c2ccccc2)c1 (stereo not drawn)	-1	84*	2	-1
Cc1ccc(C2=NC(=O)/C(=C/c3cc(O)c(O)c(Br)c3)S2)cc1	x	72*	1	2
COc1cccc(CN(C(=O)c2cc3ccccc3oc2=O)C2CCS(=O)(=O)C2)c1 (stereo not drawn)	2	x	4	-2
Cc1ccc(OCC(=O)Nc2ccc3c(c2)C(=O)NC3=O)c(C)c1	0	x	1	-1
COc1ccc(Cl)cc1S(=O)(=O)N1CCN(Cc2ccc3c(c2)OCO3)CC1	0	73*	1	2
CCOc1ccc(NC(=O)c2ccc(F)c(S(=O)(=O)N3CCN(c4ccccn4)CC3)c2)cc1	-1	58	6	1
COc1ccc(-c2nc(NC(=O)c3n[nH]c(=O)c4ccccc34)sc2C)cc1	6.7*	100*	3	-1
O=C(O)c1ccccc1C(=O)Nc1ccccc1	0	24	0	0
CCCNC(=O)c1c(N)n(-c2cccc(OC)c2)c2nc3ccccc3nc12	1	89*	0	0
Cc1ccc(S(=O)(=O)N2CCN(C(=O)n3ccnc3)CC2)cc1	-1	x	8	-2
SMILES	Bfl-1 A1 inh	CHOP inh	UPR CHOP act	XBP1 UPR activ
CCOc1ccc(N=C2SC(C(=O)Nc3ccccc3C#N)C(N)=C2C(=O)Nc2ccc(Cl)cc2)cc1 (stereo not drawn)	-1	76*	-1	1
O=C(CSc1nc(-c2ccccc2)nc2c1Cc1ccccc1O2)Nc1ccc(C(=O)O)cc1	x	77*	x	x
CC1CCc2c(C(=O)Oc3cccc(-n4cnnn4)c3)csc2C1 (stereo not drawn)	0	89*	0	1
CC(=O)N1CCCc2cc(S(=O)(=O)CCC(=O)Nc3cccc(C)c3C)ccc21	-1	x	-1	-4
O=C(NCCc1ccccc1)C(c1cccs1)N(C(=O)CCl)c1ccc(Cl)cc1 (stereo not drawn)	3	111*	-1	-7
S=C(NNc1ccc2ccccc2c1)NC1CCCCC1	0	81*	5	-1
CCN(CC(=O)NCc1ccc(Cl)cc1)C(=O)C(C)Sc1ccccc1 (stereo not drawn)	2	x	4	-3
CCN(c1ccccc1)S(=O)(=O)c1ccc(C(=O)NC2CCN(Cc3ccccc3)CC2)cc1	0	x	8	-3
